{"source": "paper PMC4224566", "about": "(Molecular Pharmaceutics, 2014)", "assay_type": "physicochemical", "conditions": "0.5 M pH 4.0 acetate buffer, 1 mg/mL, 100 °C, analytical HPLC, LC-MS", "in_short": "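Each peptide (about 0.1 mL) was heated in a sealed plastic tube, cooled, and then analysed by reversed-phase C18 analytical HPLC with UV detection. The HPLC ran at 1 mL/min: 5% acetonitrile/0.1% TFA in water/0.1% TFA for 5 min, then rising by 2%/min to 65%. Samples showing decomposition were run on a separate LC-MS. Samples with little or none were heated 30 min more and re-analysed.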"}
{"substance": "Ph-NCS-E[c(RGDfK)]2 [compound 10]", "values": [{"measurement": "release of monomer after 10 min heating", "result": "obvious release of c(RGDfK)"}]}
